Calls of active or inactive are those of the source. The calls are words filed in the database; no cut-off is given here.
Legend:
[1] = system: Mus musculus; experiment: (§1) Anti-inflammatory activity in C57Bl/6 mouse model of amyloid beta (1 to 42) oligomer-induced neuroinflammation assessed as inhibition of microgliosis in CA1 region of ipsilateral hippocampus at 100 mg/kg, ip pretreated for 1.5 hrs followed by amyloid beta (1 to 42) oligomer addition and measured after 7 days by Iba-1 staining based assay; assay type: functional, organism-based
Outline: (§2)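 Male C57Bl/6 mice (25–30 g) got 100 mg/kg i.p. or vehicle 1.5 h before a unilateral right-hippocampal injection of Aβ1-42 oligomers (400 pmol/0.5 µL) or PBS. The oligomers were made by diluting the DMSO stock into PBS at 40 µM and holding at 4 °C for 48 h. After 7 days, brain sections were stained for Iba-1 (antigen retrieval, fluorescent secondary) and five CA1 images per hippocampus were taken; pixel density was read, n=10.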

[2] = system: Mus musculus; experiment: Toxicity in C57Bl/6 mouse model of amyloid beta (1 to 42) oligomer-induced neuroinflammation assessed as induction of neurodegeneration in CA1 region of contralateral hippocampus at 100 mg/kg, ip pretreated for 1.5 hrs followed by amyloid beta (1 to 42) oligomer addition and measured after 7 days by Fluoro-Jade C staining based fluorescence microscopic assay; assay type: organism-based; conditions: in vivo, 168 h
Outline: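 C57Bl/6 male mice were dosed i.p. at 100 mg/kg 1.5 h before stereotactic right intrahippocampal Aβ1-42 oligomer injection (400 pmol/0.5 µL), with PBS as control. After 7 days, hippocampal sections were stained with Fluoro-Jade C (0.0001%) after NaOH/ethanol and permanganate steps. Five CA1 images per hippocampus were imaged under fluorescence and pixel intensity quantified, n=10.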

[3] = Cytotoxicity against human HepG2 cells assessed as cell viability at 20 to 40 uM after 6 hrs by trypan blue exclusion assay relative to control; assay type: cell-based; conditions: read-out: Activity
[4] = target: Acetylcholinesterase (Electrophorus electricus, UniProt O42275); experiment: Non-competitive inhibition of electric eel AChE using acetylthiocholine iodide as substrate preincubated for 10 mins followed by substrate addition by Ellman's method
Outline: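 Substrate-competition kinetics with E. electricus AChE by Ellman's method: 10 min enzyme–DTNB–compound preincubation in 0.1 M phosphate, pH 7.4, then acetylthiocholine; A412 was read every 12 s for 5 min at rt. Three independent data sets, each in triplicate, were averaged and fitted to a simple noncompetitive model. That model was compared with mixed linear inhibition by AICc probability ratio.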

[5] = system: Mus musculus; experiment: Anti-inflammatory activity in Swiss mouse assessed as reduction in carrageenan-induced paw edema by measuring paw volume […] po pretreated for 1 hr followed by carrageenan injection and measured after 1 to 5 hrs by plethysmometric method (reference value: 67.73 +/- 4.2 uL); assay type: functional
Outline: (§3)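 Male Swiss mice (22–28 g) were fasted overnight and dosed orally with vehicle (2% DMSO in sterile saline), compound or indomethacin 1 h before intraplantar carrageenan. Groups (n=10) were matched on basal paw volume. Right hind paw volume was read by plethysmometer at 1, 3 and 5 h and expressed as change from basal.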

[6] = Selectivity ratio of compound effect for inhibition of human COX2 to compound effect for inhibition of ovine COX1
Outline: (§4)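 COX-1 or COX-2 with heme was preincubated 120 min with compound (10 µM) in assay buffer. Arachidonic acid and a chemiluminescent substrate were then added at room temperature and peroxidative activity was read for 5 s; ibuprofen was the reference. Selectivity index was taken as the ratio of maximum COX-2 inhibition to COX-1 inhibition. Two independent experiments.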

[7] = target: T1, Prostaglandin G/H synthase 1 (Ovis aries) (UniProt P05979); experiment: Inhibition of ovine COX1 at 10 uM using arachidonic acid as substrate preincubated for 120 mins followed by substrate addition measured for 5 secs by chemiluminescence assay relative to control; outline: as §4
T1 sequence (whole entry): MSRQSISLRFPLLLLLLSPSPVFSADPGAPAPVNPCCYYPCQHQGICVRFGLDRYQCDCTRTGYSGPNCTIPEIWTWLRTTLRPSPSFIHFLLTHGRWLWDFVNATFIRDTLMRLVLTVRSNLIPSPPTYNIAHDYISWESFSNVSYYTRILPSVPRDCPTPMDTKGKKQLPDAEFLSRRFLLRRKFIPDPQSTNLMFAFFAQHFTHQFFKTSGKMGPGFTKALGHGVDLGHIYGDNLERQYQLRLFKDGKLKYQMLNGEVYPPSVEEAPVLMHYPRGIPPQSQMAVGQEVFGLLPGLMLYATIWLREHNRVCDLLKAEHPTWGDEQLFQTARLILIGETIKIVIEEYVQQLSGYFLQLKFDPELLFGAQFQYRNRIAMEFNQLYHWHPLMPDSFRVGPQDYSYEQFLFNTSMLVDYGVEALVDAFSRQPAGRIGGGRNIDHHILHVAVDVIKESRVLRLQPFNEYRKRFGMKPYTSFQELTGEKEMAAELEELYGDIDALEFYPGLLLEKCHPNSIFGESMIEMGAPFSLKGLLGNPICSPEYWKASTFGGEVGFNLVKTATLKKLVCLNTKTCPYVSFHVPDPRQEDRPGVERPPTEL

[8] = target: Cholinesterase (Equus caballus) (UniProt P81908); experiment: (§5) Inhibition of […] preincubated for 10 mins followed by substrate addition by Ellman's method
[9] = target: Cholinesterase (Equus caballus, UniProt P81908); experiment: as §5
[10] = system: PBMC; experiment: cells; assay type: ADME, cell-based; conditions: Homo sapiens, 6 h
[11] = system: Mus musculus; experiment: Anti-inflammatory activity in po dosed Swiss mouse assessed as reduction in carrageenan-induced paw edema pretreated for 1 hr followed by carrageenan injection and measured after 1 to 5 hrs by plethysmometric method; assay type: functional; conditions: read-out: ID50 (the source's name); outline: as §3
[12] = system: HepG2; experiment: cells; assay type: ADME, cell-based; conditions: Homo sapiens, HepG2, 6 h
[13] = system: Mus musculus; experiment: as §1, with “Proinflammatory” for “Anti-inflammatory”, “induction” for “inhibition”, “contralateral” for “ipsilateral”; assay type: organism-based; conditions: in vivo, 168 h; outline: as §2
[14] = system: THP-1; experiment: Anti-inflammatory activity in human THP1 cells assessed as inhibition of LPS-induced TNFalpha production at 10 uM after 24 hrs by ELISA relative to control; assay type: functional; conditions: THP-1, 24 h
Outline: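 Human monocytic THP-1 cells (5×10^5 cells/mL) were given LPS 1 µg/mL with or without compound at 10 µM for 24 h. Cells were spun out at 500 × g and the medium kept at −80 °C. Secreted IL-1β and TNFα were measured with high-sensitivity ELISA. Three independent experiments.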

[15] = system: SH-SY5Y; experiment: Neuroprotection in human SH-SY5Y cells assessed as inhibition of amyloid beta (1 to 42) oligomer-induced neuronal death at 10 uM after 24 hrs by propidium iodide staining based fluorescence microscopic method; assay type: functional, cell-based
Outline: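 After plating at 5×10^3 cells/well and growing 24 h, SH-SY5Y cells were co-exposed to compound and Aβ1-42 oligomers (10 µM) for 24 h at 37 °C. Cells were stained with propidium iodide in PBS for 10 min. Dead cells were counted by fluorescence microscopy in four fields of 50–100 cells and expressed as PI-positive/total × 100. Three independent experiments.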

[16] = system: SH-SY5Y; experiment: cells; assay type: ADME, cell-based; conditions: Homo sapiens, 24 h
[17] = target: Acetylcholinesterase (Electrophorus electricus) (UniProt O42275); experiment: Inhibition of electric eel AChE at 100 uM using acetylthiocholine iodide as substrate preincubated for 10 mins followed by substrate addition by Ellman's method relative to control
Acetylcholinesterase (Electrophorus electricus), sequence (O42275 24-633 limits assumed): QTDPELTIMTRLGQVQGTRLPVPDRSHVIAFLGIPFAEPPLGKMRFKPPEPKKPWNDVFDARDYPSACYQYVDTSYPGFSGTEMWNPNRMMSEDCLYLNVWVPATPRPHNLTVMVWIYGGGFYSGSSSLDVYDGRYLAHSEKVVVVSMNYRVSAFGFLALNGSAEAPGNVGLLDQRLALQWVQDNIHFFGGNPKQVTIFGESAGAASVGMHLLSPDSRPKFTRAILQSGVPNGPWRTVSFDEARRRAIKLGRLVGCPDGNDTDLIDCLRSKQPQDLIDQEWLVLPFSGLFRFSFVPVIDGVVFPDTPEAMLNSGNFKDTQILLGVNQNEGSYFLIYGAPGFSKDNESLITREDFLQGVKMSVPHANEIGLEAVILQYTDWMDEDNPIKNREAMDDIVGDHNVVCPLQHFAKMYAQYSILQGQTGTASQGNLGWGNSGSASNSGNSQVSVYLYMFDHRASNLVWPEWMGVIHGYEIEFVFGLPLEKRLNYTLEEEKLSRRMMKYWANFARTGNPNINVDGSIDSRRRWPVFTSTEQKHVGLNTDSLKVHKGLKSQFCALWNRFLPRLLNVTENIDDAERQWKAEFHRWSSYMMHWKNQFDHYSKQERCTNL

Acetylcholinesterase, sequence (O42275 whole entry): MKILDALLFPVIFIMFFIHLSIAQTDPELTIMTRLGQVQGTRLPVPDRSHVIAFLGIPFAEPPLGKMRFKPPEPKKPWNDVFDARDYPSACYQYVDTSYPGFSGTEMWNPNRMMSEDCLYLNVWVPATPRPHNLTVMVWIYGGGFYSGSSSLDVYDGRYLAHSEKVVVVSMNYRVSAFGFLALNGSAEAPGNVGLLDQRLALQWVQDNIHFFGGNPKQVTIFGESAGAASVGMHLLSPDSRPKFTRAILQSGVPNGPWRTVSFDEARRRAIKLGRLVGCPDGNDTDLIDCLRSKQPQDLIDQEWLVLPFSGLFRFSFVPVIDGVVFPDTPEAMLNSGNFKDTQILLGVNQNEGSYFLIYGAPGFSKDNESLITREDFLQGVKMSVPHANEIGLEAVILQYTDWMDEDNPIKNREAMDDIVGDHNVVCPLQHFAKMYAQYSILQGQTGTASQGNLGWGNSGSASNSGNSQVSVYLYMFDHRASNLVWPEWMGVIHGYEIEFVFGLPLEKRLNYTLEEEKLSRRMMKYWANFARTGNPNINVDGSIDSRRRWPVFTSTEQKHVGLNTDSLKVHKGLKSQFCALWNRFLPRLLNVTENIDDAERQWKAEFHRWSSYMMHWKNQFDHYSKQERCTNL
Cholinesterase (Equus caballus), sequence (P81908 whole entry): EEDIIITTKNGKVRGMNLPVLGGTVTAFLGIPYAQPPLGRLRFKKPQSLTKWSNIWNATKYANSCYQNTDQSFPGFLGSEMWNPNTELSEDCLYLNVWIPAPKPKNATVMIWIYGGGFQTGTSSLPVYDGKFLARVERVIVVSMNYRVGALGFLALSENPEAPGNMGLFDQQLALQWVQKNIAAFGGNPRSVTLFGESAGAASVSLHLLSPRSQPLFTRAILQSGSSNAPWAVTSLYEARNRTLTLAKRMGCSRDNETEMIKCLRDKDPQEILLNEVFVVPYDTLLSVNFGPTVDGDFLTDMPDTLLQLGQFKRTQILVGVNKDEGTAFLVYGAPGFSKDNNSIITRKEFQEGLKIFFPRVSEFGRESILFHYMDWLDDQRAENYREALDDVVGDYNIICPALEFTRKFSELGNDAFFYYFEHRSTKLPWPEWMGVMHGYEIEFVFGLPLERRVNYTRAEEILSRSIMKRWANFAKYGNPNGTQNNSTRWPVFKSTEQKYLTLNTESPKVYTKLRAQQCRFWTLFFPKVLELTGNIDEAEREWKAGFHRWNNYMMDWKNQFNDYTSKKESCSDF
Cholinesterase, sequence (P81908 whole entry): as above

SMILES: O=C(N/N=C/c1ccc(F)cc1)c1ccc(CN2CCCC(O)C2)cc1 (centres undefined)
- inhibition [1]: Active
- Activity [2]: Toxic
- viability at 6 h, 40 µM [3]: > 90%
- Ki [4]: 13.4 µM
- Activity [5]: 20 µL
- Selectivity ratio [6]: 0.83
- inhibition [7]: 64%
- inhibition [8]: Dose-dependent effect
- IC50 [9]: 39 µM
- IC50 [10]: > 100 µM
- ED50 [11]: 4.66 µmol/kg
- IC50 [12]: > 80 µM
- Activity [13]: Non-Toxic
- inhibition at 10 µM [14]: 69%
- inhibition [15]: Active
- IC50 [16]: > 80 µM
- inhibition [17]: > 60%

SMILES: O=C(N/N=C/c1ccc(Cl)cc1)c1ccc(CN2CCCC(O)C2)cc1 (centres undefined)
- inhibition [1]: Active
- Activity [2]: Non-Toxic
- viability at 6 h, 40 µM [3]: > 90%
- Ki [4]: 7.76 µM
- Activity [5]: 17.14 µL
- Selectivity ratio [6]: 1.27
- inhibition [7]: 51%
- inhibition [8]: Dose-dependent effect
- IC50 [9]: 48.2 µM
- IC50 [10]: > 100 µM
- ED50 [11]: 8.76 µmol/kg
- IC50 [12]: > 80 µM
- Activity [13]: Non-Toxic
- inhibition at 10 µM [14]: 98%
- inhibition [15]: Active
- IC50 [16]: > 80 µM
- inhibition [17]: > 60%

From ChEMBL document CHEMBL4145530, “Design, synthesis and pharmacological evaluation of N-benzyl-piperidinyl-aryl-acylhydrazone derivatives as donepezil hybrids: Discovery of novel multi-target anti-alzheimer prototype drug candidates” (Eur J Med Chem, 2018)
